Nine molecules from ChEMBL document CHEMBL2417403, “N-terminal guanidinylation of TIPP (Tyr-Tic-Phe-Phe) peptides results in major changes of the opioid activity profile” (Bioorg Med Chem Lett, 2013) can be followed below.

pIC50, pKi: −log10 of the molar value. Where a SMILES comes first, the peptide text is derived from it.

Test [1] deals with Delta-type opioid receptor (Mus musculus) (UniProt P32300). Nature of the test: Antagonist activity at delta opioid receptor in mouse vas deferens assessed as inhibition of electrically-stimulated muscle contraction. In outline: (§1)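 Mouse vas deferens bioassay, delta-representative tissue. Agonist potency was expressed as IC₅₀ and antagonist activity as a Ke value.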
Test [2] deals with Mu-type opioid receptor (Cavia porcellus, UniProt P97266). Nature of the test: Agonist activity at mu opioid receptor in guinea pig ileum assessed as […] of electrically-stimulated muscle contraction. The format is tissue-based.
The target of test [3] is Kappa-type opioid receptor (Cavia porcellus, UniProt P41144). Nature of the test: Displacement of [3H]U69,593 from kappa opioid receptor in guinea pig brain membranes. The format is cell membranes, Membrane. The method in brief:
(§2)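 Competitive displacement of tritiated radioligands, with affinities reported as Ki. Mu sites were labelled with [³H]DAMGO and delta sites with [³H]DSLET, both on rat brain membranes. Kappa sites were labelled with [³H]U69,593 on guinea pig brain membranes.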

Test [4] concerns the target Mu-type opioid receptor (Rattus norvegicus, UniProt P33535). The test can be described thus: Displacement of [3H]DAMGO from mu opioid receptor in rat brain membranes. The format is cell membranes. The method in brief:
as §2

For another test, the species on record is Rattus norvegicus. Nature of the test: Selectivity ratio of Ki for mu opioid receptor in rat brain membranes to Ki for delta opioid receptor in rat brain membranes. The format is cell membranes.
Test [5] deals with Delta-type opioid receptor (Rattus norvegicus, UniProt P33533). The test can be described thus: Displacement of [3H]DSLET from delta opioid receptor in rat brain membranes. The format is cell membranes. The method in brief: as §2
A short description of test [6]: Selectivity ratio of Ki for kappa opioid receptor in guinea pig brain membranes to Ki for delta opioid receptor in rat brain membranes. The format is cell membranes.
Test [7] concerns the target Delta-type opioid receptor (Mus musculus) (UniProt P32300). The test can be described thus: Partial agonist activity at delta opioid receptor in mouse vas deferens assessed as inhibition of electrically-stimulated muscle contraction. The method in brief:
as §1

Test [8] deals with mu/kappa opioid receptor (Cavia porcellus) (UniProt P41144+P97266). Nature of the test: Partial agonist activity at mu/kappa opioid receptor in guinea pig ileum assessed as inhibition of electrically-stimulated muscle contraction. The format is tissue-based.
Sequence of mu/kappa opioid receptor (Cavia porcellus) (P41144 whole entry, looked up): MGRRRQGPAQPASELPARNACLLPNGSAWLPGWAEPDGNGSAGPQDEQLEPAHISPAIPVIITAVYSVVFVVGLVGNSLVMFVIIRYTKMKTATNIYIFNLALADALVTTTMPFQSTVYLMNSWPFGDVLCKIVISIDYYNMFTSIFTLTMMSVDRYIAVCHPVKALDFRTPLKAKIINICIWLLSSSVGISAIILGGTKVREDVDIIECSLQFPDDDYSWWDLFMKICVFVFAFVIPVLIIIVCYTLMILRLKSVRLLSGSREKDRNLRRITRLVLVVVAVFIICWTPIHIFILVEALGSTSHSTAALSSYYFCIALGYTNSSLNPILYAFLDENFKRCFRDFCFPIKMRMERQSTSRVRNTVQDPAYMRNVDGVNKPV
Sequence of mu/kappa opioid receptor (Cavia porcellus) (P97266 whole entry, looked up): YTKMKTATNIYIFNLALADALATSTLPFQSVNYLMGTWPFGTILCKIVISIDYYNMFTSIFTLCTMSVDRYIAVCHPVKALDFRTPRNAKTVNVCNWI

Sequence of Delta-type opioid receptor (Mus musculus) (P32300 whole entry): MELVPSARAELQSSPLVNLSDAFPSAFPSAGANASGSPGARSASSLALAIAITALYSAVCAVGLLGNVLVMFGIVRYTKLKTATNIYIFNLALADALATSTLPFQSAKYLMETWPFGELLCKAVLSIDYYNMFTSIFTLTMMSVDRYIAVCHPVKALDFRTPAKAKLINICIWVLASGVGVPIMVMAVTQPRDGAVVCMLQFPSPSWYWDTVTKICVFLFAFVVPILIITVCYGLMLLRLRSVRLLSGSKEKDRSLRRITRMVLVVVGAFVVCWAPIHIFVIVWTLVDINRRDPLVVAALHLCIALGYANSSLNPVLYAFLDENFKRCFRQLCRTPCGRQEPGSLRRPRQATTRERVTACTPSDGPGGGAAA
Sequence of Mu-type opioid receptor (Cavia porcellus, UniProt P97266) (P97266 whole entry): as the sequence (P97266 whole entry, looked up) above
Sequence of Delta-type opioid receptor (P33533 whole entry): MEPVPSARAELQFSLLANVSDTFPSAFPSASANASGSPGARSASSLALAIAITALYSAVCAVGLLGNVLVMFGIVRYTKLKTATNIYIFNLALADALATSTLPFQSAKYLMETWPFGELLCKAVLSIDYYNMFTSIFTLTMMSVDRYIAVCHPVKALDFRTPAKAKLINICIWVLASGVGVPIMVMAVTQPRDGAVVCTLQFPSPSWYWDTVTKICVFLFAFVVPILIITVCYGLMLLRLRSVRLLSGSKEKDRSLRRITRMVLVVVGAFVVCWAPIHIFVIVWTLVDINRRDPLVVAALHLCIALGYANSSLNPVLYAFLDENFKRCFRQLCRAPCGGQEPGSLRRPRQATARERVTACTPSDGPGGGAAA
Sequence of Mu-type opioid receptor (Rattus norvegicus, UniProt P33535) (P33535 whole entry): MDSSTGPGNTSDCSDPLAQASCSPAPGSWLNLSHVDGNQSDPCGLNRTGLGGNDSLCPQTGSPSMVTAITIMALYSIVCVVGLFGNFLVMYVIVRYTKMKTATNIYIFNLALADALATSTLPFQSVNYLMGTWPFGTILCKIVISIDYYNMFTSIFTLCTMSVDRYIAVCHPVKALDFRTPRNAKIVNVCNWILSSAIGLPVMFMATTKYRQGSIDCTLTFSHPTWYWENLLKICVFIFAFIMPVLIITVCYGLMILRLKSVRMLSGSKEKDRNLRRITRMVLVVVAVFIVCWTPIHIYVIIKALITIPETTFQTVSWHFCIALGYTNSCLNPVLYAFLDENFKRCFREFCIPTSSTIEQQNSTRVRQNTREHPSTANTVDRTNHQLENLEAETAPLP
Sequence of Kappa-type opioid receptor (P41144 whole entry): as the sequence (P41144 whole entry, looked up) above

Turning to `Cc1cc(O)cc(C)c1C[C@H](N)C(=O)N1Cc2ccccc2CC1CN[C@@H](Cc1ccccc1)C(=O)N[C@@H](Cc1ccccc1)C(N)=O` (some centres not stated), the Ke in [1] amounted to 0.537 nM. Further, at Mu-type opioid receptor [2], the pIC50 is 8.11.
In the case of `Cc1cc(O)cc(C)c1C[C@H](N)C(=O)N1Cc2ccccc2C[C@H]1C(=O)N[C@@H](CCCCN)C(=O)N[C@@H](Cc1ccccc1)C(N)=O` (HELM PEPTIDE1{[Cc1cc(O)cc(C)c1C[C@H](N)C(=O)[*:2]].[Tic].K.F.[am]}$$$$V2.0), the Ke in test [1] was determined as 2.18 nM. The pIC50 at Mu-type opioid receptor [2] was 7.78. Also, the results for the pKi (in test [3]; on Mu-type opioid receptor [4]; in [5]) were 8.65, 7.71 and 9.51, respectively. Moreover, the values for the Ratio Ki (in the test listed under Rattus norvegicus; in test [6]) were 63 and 7, respectively.
Consider `Cc1cc(O)cc(C)c1C[C@H](NC(=N)N)C(=O)N1Cc2ccccc2C[C@H]1C(=O)N[C@@H](Cc1ccccc1)C(=O)N[C@@H](Cc1ccccc1)C(=O)O`, for which the IC35 in test [7] is 1.57 nM.
On to `Cc1cc(O)cc(C)c1C[C@H](NC(=N)N)C(=O)N1Cc2ccccc2C[C@H]1C(=O)O`, for which the Imax in test [8] and in test [7] was 50% each time.
For the molecule `Cc1cc(O)cc(C)c1C[C@H](NC(=N)N)C(=O)N1Cc2ccccc2C[C@H]1CN[C@@H](CCCCN)C(=O)N[C@@H](Cc1ccccc1)C(N)=O`, the IC35 in test [7] came to 7.35 nM.
Take `N[C@@H](Cc1ccc(O)cc1)C(=O)N1Cc2ccccc2C[C@H]1C(=O)N[C@@H](Cc1ccccc1)C(=O)N[C@@H](Cc1ccccc1)C(=O)O` (HELM PEPTIDE1{Y.[Tic].F.F}$$$$V2.0): the Ke in [1] was 480 nM.
For `N=C(N)N[C@@H](Cc1ccc(O)cc1)C(=O)N1Cc2ccccc2C[C@H]1CN[C@@H](Cc1ccccc1)C(=O)N[C@@H](Cc1ccccc1)C(=O)O`, the Imax in test [7] came to 50%.
Still for that read-out and setting: the result for `N=C(N)N[C@@H](Cc1ccc(O)cc1)C(=O)N1Cc2ccccc2C[C@H]1C(=O)N[C@@H](Cc1ccccc1)C(=O)N[C@@H](Cc1ccccc1)C(=O)O` reads 33%.
Take `Cc1cc(O)cc(C)c1C[C@H](N)C(=O)N1Cc2ccccc2C[C@H]1CN[C@@H](CCCCN)C(=O)N[C@@H](Cc1ccccc1)C(N)=O`: the IC35 in [7] was determined as 23.2 nM.
